In ChEMBL document CHEMBL1146243, “Design, synthesis, and biological evaluation of tricyclic heterocycle-tetraamine conjugates as potent NMDA channel blockers” (Bioorg Med Chem Lett, 2007):

What was measured:
FM3A = test: Cytotoxicity in mouse FM3A cells after 48 hrs; format: functional, cell-based
Outline: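 FM3A cells (1 × 10⁴) cultured in ES medium with or without various compound concentrations at 37 °C for 48 h. Cells counted with 0.05% Trypan blue. IC50 as mean ± SD of triplicate determinations.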

[1] = target: Glutamate NMDA receptor; GRIN1/GRIN2A (Homo sapiens, UniProt Q05586+Q12879); test: Antagonist activity at recombinant NR1/NR2A receptor expressed in Xenopus laevis oocytes; format: functional, cell-based, Oocyte
Sequence of Glutamate NMDA receptor; GRIN1/GRIN2A (Q12879 whole entry, other chains not shown, the tested form may be a part): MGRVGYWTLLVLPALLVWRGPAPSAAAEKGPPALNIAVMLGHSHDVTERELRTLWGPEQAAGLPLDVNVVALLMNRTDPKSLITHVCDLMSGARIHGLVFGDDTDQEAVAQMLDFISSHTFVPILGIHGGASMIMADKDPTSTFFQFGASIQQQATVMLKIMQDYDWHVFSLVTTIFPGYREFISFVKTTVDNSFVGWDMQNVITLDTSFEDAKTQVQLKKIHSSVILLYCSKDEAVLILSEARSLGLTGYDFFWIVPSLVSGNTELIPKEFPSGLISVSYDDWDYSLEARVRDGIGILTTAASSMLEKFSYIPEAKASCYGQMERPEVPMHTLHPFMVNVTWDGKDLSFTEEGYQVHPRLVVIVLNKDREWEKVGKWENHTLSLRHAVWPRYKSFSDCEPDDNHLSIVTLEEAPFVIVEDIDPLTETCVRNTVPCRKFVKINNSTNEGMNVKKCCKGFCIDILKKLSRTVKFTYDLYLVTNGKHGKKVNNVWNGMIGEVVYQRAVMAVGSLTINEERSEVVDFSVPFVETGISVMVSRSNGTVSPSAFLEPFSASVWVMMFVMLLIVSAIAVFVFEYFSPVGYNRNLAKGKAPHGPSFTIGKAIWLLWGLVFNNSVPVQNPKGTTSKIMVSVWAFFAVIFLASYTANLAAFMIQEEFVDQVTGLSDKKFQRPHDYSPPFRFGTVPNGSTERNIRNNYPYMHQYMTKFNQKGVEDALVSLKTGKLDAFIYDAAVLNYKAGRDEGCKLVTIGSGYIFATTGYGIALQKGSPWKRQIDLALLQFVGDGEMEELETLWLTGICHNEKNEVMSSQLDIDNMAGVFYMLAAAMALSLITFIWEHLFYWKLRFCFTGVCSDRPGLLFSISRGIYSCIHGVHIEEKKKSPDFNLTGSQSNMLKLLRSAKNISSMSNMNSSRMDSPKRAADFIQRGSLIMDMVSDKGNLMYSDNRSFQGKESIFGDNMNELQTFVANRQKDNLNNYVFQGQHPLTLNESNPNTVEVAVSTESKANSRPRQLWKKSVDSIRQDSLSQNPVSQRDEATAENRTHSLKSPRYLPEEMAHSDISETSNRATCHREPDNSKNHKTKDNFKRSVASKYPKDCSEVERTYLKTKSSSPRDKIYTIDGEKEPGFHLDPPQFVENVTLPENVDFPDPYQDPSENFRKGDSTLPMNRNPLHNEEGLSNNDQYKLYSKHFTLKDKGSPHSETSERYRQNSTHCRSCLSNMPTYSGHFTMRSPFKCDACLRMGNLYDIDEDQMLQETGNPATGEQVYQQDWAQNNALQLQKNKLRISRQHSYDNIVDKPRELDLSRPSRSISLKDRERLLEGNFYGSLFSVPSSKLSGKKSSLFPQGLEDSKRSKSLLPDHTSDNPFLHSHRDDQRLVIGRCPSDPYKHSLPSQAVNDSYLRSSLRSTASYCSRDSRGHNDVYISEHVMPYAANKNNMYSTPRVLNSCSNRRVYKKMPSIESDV
Outline: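 Two-electrode voltage clamp of oocytes injected with NR1 plus NR2A cRNA at 1:5 (0.1–4 ng NR1 plus 0.5–20 ng NR2), held at -70 mV. Receptors activated by superfused glycine and glutamate (10 µM). IC50 from concentration–inhibition curves over five or six concentrations; means ± SEM of four oocytes.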

[2] = target: Glutamate NMDA receptor; GRIN1/GRIN2B (Homo sapiens, UniProt Q05586+Q13224); test: Antagonist activity at recombinant NR1/NR2B receptor expressed in Xenopus laevis oocytes; format: functional, cell-based, Oocyte
Sequence of Glutamate NMDA receptor; GRIN1/GRIN2B (Q13224 whole entry, other chains not shown, the tested form may be a part): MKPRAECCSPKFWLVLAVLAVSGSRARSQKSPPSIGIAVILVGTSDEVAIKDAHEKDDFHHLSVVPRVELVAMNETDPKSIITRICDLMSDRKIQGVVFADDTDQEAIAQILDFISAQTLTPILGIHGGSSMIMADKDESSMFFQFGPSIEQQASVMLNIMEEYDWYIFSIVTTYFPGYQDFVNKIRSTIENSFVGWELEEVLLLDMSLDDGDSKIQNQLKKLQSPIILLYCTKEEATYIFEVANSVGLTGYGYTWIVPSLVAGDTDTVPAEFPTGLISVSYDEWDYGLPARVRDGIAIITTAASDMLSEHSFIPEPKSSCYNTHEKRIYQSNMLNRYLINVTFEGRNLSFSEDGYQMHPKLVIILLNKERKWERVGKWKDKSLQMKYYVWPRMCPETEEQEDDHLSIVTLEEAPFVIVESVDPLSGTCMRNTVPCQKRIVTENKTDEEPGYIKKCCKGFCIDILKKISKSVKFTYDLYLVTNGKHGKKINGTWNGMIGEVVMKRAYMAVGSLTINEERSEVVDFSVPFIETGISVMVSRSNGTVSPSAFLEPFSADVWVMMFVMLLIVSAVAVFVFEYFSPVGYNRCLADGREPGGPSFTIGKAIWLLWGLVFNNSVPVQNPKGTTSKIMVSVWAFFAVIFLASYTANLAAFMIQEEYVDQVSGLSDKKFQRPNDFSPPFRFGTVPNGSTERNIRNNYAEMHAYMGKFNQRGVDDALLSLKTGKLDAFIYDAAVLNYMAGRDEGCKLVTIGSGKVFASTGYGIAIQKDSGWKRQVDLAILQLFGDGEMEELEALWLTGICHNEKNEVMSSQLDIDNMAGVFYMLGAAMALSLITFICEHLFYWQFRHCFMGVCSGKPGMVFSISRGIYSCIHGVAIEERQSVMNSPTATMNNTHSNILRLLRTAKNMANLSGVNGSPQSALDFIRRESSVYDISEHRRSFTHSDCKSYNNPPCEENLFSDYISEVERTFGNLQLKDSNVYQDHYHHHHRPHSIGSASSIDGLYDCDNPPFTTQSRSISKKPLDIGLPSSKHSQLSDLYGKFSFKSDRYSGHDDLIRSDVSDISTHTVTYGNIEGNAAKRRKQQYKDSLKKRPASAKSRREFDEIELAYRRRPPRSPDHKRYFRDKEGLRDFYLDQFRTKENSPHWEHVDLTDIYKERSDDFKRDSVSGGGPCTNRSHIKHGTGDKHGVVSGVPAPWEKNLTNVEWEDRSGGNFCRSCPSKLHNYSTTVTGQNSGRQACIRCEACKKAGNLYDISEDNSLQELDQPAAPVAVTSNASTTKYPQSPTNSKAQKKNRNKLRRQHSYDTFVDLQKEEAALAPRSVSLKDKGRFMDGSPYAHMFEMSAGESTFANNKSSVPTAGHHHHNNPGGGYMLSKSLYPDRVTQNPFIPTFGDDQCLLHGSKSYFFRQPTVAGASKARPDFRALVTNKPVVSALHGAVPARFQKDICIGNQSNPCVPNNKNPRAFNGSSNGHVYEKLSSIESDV
Outline: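 Xenopus oocytes injected with NR1 plus NR2B cRNAs at 1:5 (0.1–4 ng NR1 plus 0.5–20 ng NR2). Two-electrode voltage clamp at −70 mV. Receptors activated by superfused glycine and glutamate (10 µM). IC50 from concentration–inhibition curves using five or six concentrations. Means ± SEM of four oocytes.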

| IC50 [2] | Compound | IC50 (FM3A) | IC50 [1] |
| --- | --- | --- | --- |
| 108 nM | NCCCCNCCCNCCCCNC(=O)N1c2ccccc2Sc2ccccc21 | 32500 nM | 78 nM |
| 335 nM | NCCCCNCCCNCCCCNC(=O)N1c2ccccc2C=Cc2ccccc21 | 115000 nM | 198 nM |
| 270 nM | NCCCCNCCCNCCCCNC(=O)N1c2ccccc2CCc2ccccc21 | 169000 nM | 117 nM |
|  | CC12CC3CC(C)(C1)CC(N)(C3)C2 [MEMANTINE] | 147000 nM |  |
| 166 nM | NCCCCNCCCCNCCCCNC(=O)n1c2ccccc2c2ccccc21 | 84200 nM | 111 nM |
| 108 nM | NCCCCNCCCCNCCCCNC(=O)N1c2ccccc2Sc2ccccc21 | 40400 nM | 127 nM |
| 293 nM | NCCCCNCCCCNCCCCNC(=O)N1c2ccccc2C=Cc2ccccc21 | 132000 nM |  |
| 142 nM | NCCCCNCCCCNCCCCNC(=O)N1c2ccccc2CCc2ccccc21 | 133000 nM |  |

| Compound | IC50 [2] | IC50 (FM3A) | IC50 [1] |
| --- | --- | --- | --- |
| NCCCNCCCCNCCCNC(=O)N1c2ccccc2C=Cc2ccccc21 | 199 nM | 97600 nM | 203 nM |
| NCCCNCCCCNCCCNC(=O)n1c2ccccc2c2ccccc21 | 83 nM | 31300 nM | 145 nM |
| NCCCCNCCCNCCCCNC(=O)n1c2ccccc2c2ccccc21 | 189 nM | 42300 nM | 211 nM |
| NCCCNCCCCNCCCNC(=O)c1ccc2c(c1)C(=O)c1ccccc1C2=O | 491 nM | 14900 nM | 392 nM |
| NCCCNCCCCNCCCNC(=O)N1c2ccccc2CCc2ccccc21 | 442 nM | 102000 nM | 958 nM |
| NCCCNCCCCNCCCNC(=O)N1c2ccccc2Sc2ccccc21 | 348 nM | 57100 nM | 215 nM |
